Source: PubChem BioAssay
This is a sample that favours compounds with a hit; in the whole collection about 1.6% have one here.
ASAP1 inh: blocks human ASAP1-stimulated Arf1 GTP hydrolysis; inhibition, % at 16.5 µM; GDP FP detection; actives 0.19% (n = 360,000); Q9ULH1; in the data active = inhibition above about 25%
Target sequence (Q9ULH1 325-724 limits assumed): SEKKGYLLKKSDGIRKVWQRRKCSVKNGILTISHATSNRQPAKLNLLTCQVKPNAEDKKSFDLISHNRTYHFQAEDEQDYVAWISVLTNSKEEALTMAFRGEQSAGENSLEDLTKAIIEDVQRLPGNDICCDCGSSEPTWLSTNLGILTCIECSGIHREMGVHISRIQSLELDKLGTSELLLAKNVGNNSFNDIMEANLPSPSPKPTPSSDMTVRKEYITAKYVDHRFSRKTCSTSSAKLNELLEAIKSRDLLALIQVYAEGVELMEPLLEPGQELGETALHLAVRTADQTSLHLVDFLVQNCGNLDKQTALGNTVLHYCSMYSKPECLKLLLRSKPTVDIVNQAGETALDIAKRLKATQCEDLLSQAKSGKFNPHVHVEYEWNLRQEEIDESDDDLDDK
Neddylation inh: cullin neddylation inhibition | TR-FRET cullin neddylation, biochemical | AID 651699 | actives 0.58% (n = 360,000) | P61081+Q13564 | inhibition, % at 25 µM; in the data active = inhibition above about 36%
H9c2 protect: protects H9c2 cardiomyocytes from peroxide injury; H2O2 injury protection, ATPLite, 2 h; actives 0.63% (n = 360,000); AID 588492; protection from H2O2 cell death, % at 20 µM;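 active = compounds giving at least 50% protection of heart cells from peroxide-induced death in the single-dose screen, raw or plate-pattern-corrected value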
ARFGAP1 inhibitor: rat ARFGAP1 inhibition; Q62848; Arfgap1-stimulated ARF1 GTP hydrolysis, GDP FP detection; inhibition, % at 16.5 µM; actives 0.26% (n = 360,000);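 active = inhibition above a per-plate limit, mean inhibition of low control wells plus 3 SD, cut at about 25% in these data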
Target sequence (Q62848 1-136 limits assumed): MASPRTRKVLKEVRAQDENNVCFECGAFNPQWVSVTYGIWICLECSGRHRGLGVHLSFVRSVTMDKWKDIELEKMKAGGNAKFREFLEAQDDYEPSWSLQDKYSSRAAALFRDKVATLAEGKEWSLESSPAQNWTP
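Material: rat Arfgap1 GAP domain (His6, aa 1-136), purified enzyme. Also added: human ARF1(Δ1-17)-GTP substrate. Compound dosing: 16.5 µM single point, 1.26% DMSO. Timing: enzyme reaction 120 min at 25 °C after 20 min preincubation. Signal: GDP detection by fluorescence polarization. Read-out basis: percent inhibition of GAP-stimulated GDP formation, scaled between DMSO and no-Arfgap1 medians.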
Each line names hits and unclear results; the compound was inactive in the other large screens.

Cc1nc2c(c(=O)n1CCC1=CCCCC1)c1nc3ccccc3nc1n2/N=C/c1ccccc1	H9c2 protect 109 (no result: ASAP1 inh, ARFGAP1 inhibitor)
Cc1ccccc1N(C(=O)c1snc(C(N)=O)c1N)C(C(=O)NCc1ccccc1)c1ccc(O)cc1 (stereo not drawn)	H9c2 protect 51.4
Cc1ccc(-c2cc(-c3ccc(F)cc3)c(C#N)c(N)n2)o1	Neddylation inh 52.9
COc1cc(/C=C(\CCC(=O)O)c2nc3ccccc3s2)ccc1OCC(=O)Nc1c(Cl)cccc1Cl	Neddylation inh 44
Cc1cc(C)c(C)c(S(=O)(=O)N2CCN(C(=O)CCc3nc4ccccc4c(=O)[nH]3)CC2)c1C	H9c2 protect 70
Cc1ccc2nc(-c3ccc(F)cc3)c(Cc3cccc(F)c3)n2c1	none (no result: Neddylation inh, H9c2 protect)
COc1ccccc1C(=O)NNC1=C(C(=O)C(F)(F)F)CCC1	H9c2 protect 67
C[C@@H](OC(=O)c1[nH]cnc1C(=O)NCc1ccc(CNC(=O)OC(C)(C)C)cc1)c1ccccc1	H9c2 protect 59
COc1cccc(CN2C(=NC(=O)C3CCCO3)SC3CS(=O)(=O)CC32)c1 (stereo not drawn)	none
COc1ccccc1/C=C/c1nc(S(=O)(=O)c2ccccc2)c(NCCN(C)C)o1	Neddylation inh 42
COc1ccc(/C=N/Nc2nc(NCc3ccco3)nc(Nc3ccc(OC)cc3)n2)cc1	none
O=C(NC1CCCN(Cc2ccc(Cl)cc2)C1)c1cnc2ccccn2c1=O (stereo not drawn)	Neddylation inh 40.7
COc1ccc(C(=O)NNC(=O)c2ccc3ccccc3n2)cc1	H9c2 protect 52
COC(=O)Cc1nnn2c1[C@H](C)[C@@H](OC)c1ccccc1-2	none (no result: Neddylation inh, H9c2 protect)
Cn1c(=O)c2c(SCC(=O)N3CCCCC3)nc(-c3ccccc3F)nc2n(C)c1=O	none
O=C(CN1CCN(Cc2ccccc2)CC1)Nc1ccc([N+](=O)[O-])cc1C(=O)Nc1ccccc1F	H9c2 protect 50.9
O=C(c1cnc(Cc2c[nH]c3ccccc23)c(I)c1)N1CCCCC1	none
COc1cc(/C=N/NC(=O)c2ccc(-c3ccccc3)cc2)cc(OC)c1OC	none (not shown: Neddylation inh)
CN1C(=O)[C@@]2(O[C@H]3C=CC=CN3C3=C2C(=O)CCC3)c2cc([N+](=O)[O-])ccc21	none (no result: Neddylation inh, H9c2 protect)
O=C(Cn1nc(-c2cccs2)ccc1=O)Nc1ccc(Br)cc1	none
Cc1c(CCC(=O)NCCCn2ccnc2)c(=O)oc2cc3occ(C(C)(C)C)c3cc12	Neddylation inh 41
COCCCNC(=O)c1ccc2sc([C@@H]3O[C@H](CO)[C@H](O)[C@H](O)[C@H]3O)nc2c1	none
CC(C)(C)c1nn(-c2ccccc2)c2[nH]c(=O)c(C=O)cc12	H9c2 protect 57
C[C@H](CO)N1C[C@H](C)[C@H](CN(C)Cc2cccc(F)c2)Oc2ncc(C3=CCCC3)cc2C1=O	none (no result: Neddylation inh, H9c2 protect)
Nc1ccn([C@@H]2O[C@H](C(=O)N[C@H](Cc3ccccc3)C(=O)N3CCSC3)[C@@H](O)[C@H]2O)c(=O)n1	none (no result: Neddylation inh, H9c2 protect)
COc1ccc2oc(C(=O)OC(C)C(=O)N(C)c3ccccc3)c(C)c2c1 (stereo not drawn)	Neddylation inh 56.1
O=C(C(=O)N1CCC(CNS(=O)(=O)c2ccc(F)cc2)CC1)c1cccs1	none (no result: Neddylation inh, H9c2 protect)
CC(NC(=O)c1ccccc1O)c1ccccc1 (stereo not drawn)	Neddylation inh 46
CCC(=O)Nc1ccc(Nc2nc(C)c([N+](=O)[O-])c(Nc3ccc(NC(=O)CC)cc3)n2)cc1	H9c2 protect 70
COC(=O)[C@]12C[C@H](CC(=O)NCc3cccc4ccccc34)C(=O)N(Cc3ccccc3)C1=C[C@H](C1CCCC1)O[C@@H]2C	none (no result: Neddylation inh, H9c2 protect)
Oc1c(C(Nc2cccc(C(F)(F)F)c2)c2cccnc2)ccc2cccnc12 (stereo not drawn)	Neddylation inh 40, H9c2 protect 59
COCCNC(=O)C1(C)CCCN(C(=O)c2cc(C)on2)C1 (stereo not drawn)	none
COCCNC(=O)c1c(N)[nH]c(C(=O)c2ccc(Br)cc2)c1-c1ccc(Br)cc1	none (no result: Neddylation inh, H9c2 protect)
O=C(/C=C1\NC2(CCCC2)Cc2ccccc21)C(=O)N/N=C/c1ccc(O)c(O)c1	H9c2 protect 102
COC(=O)[C@]12C[C@H](CC(=O)NCCCCc3ccccc3)C(=O)N(Cc3ccccc3)C1=C[C@H](C(C)(C)C)O[C@@H]2C	none (no result: Neddylation inh, H9c2 protect)
Cc1ccc(CSc2nnc(-c3cccc4ccccc34)o2)cc1	Neddylation inh 34
C[C@H](CO)N1C[C@H](C)[C@@H](CN(C)Cc2ccncc2)OCCCC[C@H](C)Oc2ccc(NC(=O)CCCN(C)C)cc2C1=O	none
CN/C=C1\C(=O)C(C)(C)Oc2ccc3ccc(=O)oc3c21	none
O=C(NNC(=O)c1cc(Br)ccc1O)c1csc(N2CCOCC2)n1	H9c2 protect 66.4 (no result: ASAP1 inh, ARFGAP1 inhibitor)
CCOc1cc(/C=C2\SC(=S)N(N3CCOCC3)C2=O)ccc1O	none
CCOc1ccc(CCn2c(-c3ccco3)nc3ccccc3c2=O)cc1OCC	H9c2 protect 104
CCc1nc2c(OCc3c(C)noc3C)cccn2c1N(C=O)Cc1ccc(OC)cc1	none
O=C(C(=O)N1CCC(CNS(=O)(=O)c2ccc(OC(F)(F)F)cc2)CC1)c1cc2ccccc2o1	none (no result: Neddylation inh, H9c2 protect)
CC(C)(C)c1cc(=O)n(-c2ccccc2)[nH]1	ARFGAP1 inhibitor 29.5
Fc1ccc(Nc2nc(NCc3ccco3)c3ccccc3n2)cc1	Neddylation inh 43
COc1cc(N)c(Br)cc1C(=O)O	none
CCCN(CCC)S(=O)(=O)c1ccc(C(=O)Nc2nnc(-c3cc(OC)cc(OC)c3)o2)cc1	H9c2 protect 53.8 (no result: ASAP1 inh, ARFGAP1 inhibitor)
COc1cc2ccccc2cc1C(=O)N/N=C/c1cccnc1	none
O=C(CNC(=O)c1nc[nH]c1C(=O)NCC(=O)OCc1ccccc1)OCc1ccccc1	H9c2 protect 96
C=CCNC(=S)N/N=C/c1ccc(N(CC)Cc2ccccc2)cc1	Neddylation inh 56.3
Nc1ccn([C@@H]2O[C@H](C(=O)N[C@H](Cc3ccccc3)C(=O)NCc3cccc4c3OCO4)[C@@H](O)[C@H]2O)c(=O)n1	none (no result: Neddylation inh, H9c2 protect)
COCCN1Cc2cc(C(=O)OC)c3c(c2C1=O)c1cc(OC)ccc1n3S(=O)(=O)c1ccc(C)cc1	none (no result: Neddylation inh, H9c2 protect)
COc1cccc(N=c2oc3ccccc3cc2-c2nc3ccccc3[nH]2)c1	Neddylation inh 42
O=C(N/N=C/c1ccccc1O)C1CC(=O)N(c2ccc(Cl)cc2)C1 (stereo not drawn)	Neddylation inh 51, H9c2 protect 55
COC(=O)[C@H](Cc1c[nH]c2ccccc12)NC(=O)Nc1ccccc1OC	none
O=C(/C=C(\Nc1ccc(F)cc1)c1ccccc1)c1ccccc1	none (no result: Neddylation inh, H9c2 protect)
COc1ccc(CCNC(=O)c2oc3ccc(OC)cc3c2C)cc1	none
CCCCOc1ccc(C(=O)NCC(=O)N(C)Cc2nc3ccccc3c(=O)[nH]2)cc1	H9c2 protect 54
O=C(NNC(=O)c1cc(Br)ccc1Cl)c1csc(N2CCOCC2)n1	none
Nc1ncccc1C(=O)OCC(=O)N1CCN(S(=O)(=O)c2ccc(Cl)cc2)CC1	Neddylation inh 62
O=C(c1cc(COc2cccc3cnccc23)on1)N1CCCC(CCCO)C1 (stereo not drawn)	Neddylation inh 45.5
Cc1nc2ccccc2nc1N1CCCCC1	none
Cc1cc(Nc2cccc([N+](=O)[O-])c2)cc(=O)n1-c1cccc([N+](=O)[O-])c1	none (no result: Neddylation inh, H9c2 protect)
Cc1cccc(NS(=O)(=O)c2ccc(C(C)(C)C)cc2)n1	none
Cc1ccc(S(=O)(=O)NCC(C)n2nc(C)cc2C)cc1 (stereo not drawn)	none
Cc1ccc(C(=O)NNC(=S)NC(=O)c2ccccc2)cc1	Neddylation inh 39
O=C(Nc1cccc(NC(=O)c2ccc(-c3cccc(Br)c3)o2)c1)c1ccco1	H9c2 protect 59.6
CCN(CC(=O)Nc1ccc(NC(C)=O)cc1)C(=O)CCCc1nc2ccccc2c(=O)[nH]1	none
